Drawing on ChEMBL document CHEMBL3612059, “Synthesis of 1,2-benzisoxazole tethered 1,2,3-triazoles that exhibit anticancer activity in acute myeloid leukemia cell lines by inhibiting histone deacetylases, and inducing p21 and tubulin acetylation” (Bioorg Med Chem, 2015), this text covers Activity, inhibition and IC50 for one compound.

The source made the active and inactive calls. The rule behind the calls is not given here.

The subject of series [1] is MOLM-14. Briefly: Induction of apoptosis in human MOLM14 cells assessed as necrotic cells at 2.5 uM after 72 hrs by Annexin V-FITC/propidium iodide staining-based flow cytometric analysis (reference value: 1%). It is filed as functional. In a few lines: (§1)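 100,000 cells per well treated with 2.5, 5.0 or 10 μM for 72 h. Washed in ice-cold Ca/Mg-free PBS, resuspended in 100 μl binding buffer, stained with 5 μl PI plus 3 μl annexin V-FITC for 15 min in the dark, then read immediately by flow cytometry. Quadrants scored as live, early apoptotic, late apoptotic and necrotic.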
(In general: In flow cytometry, cells or beads pass a laser one at a time.)

The subject of series [2] is MOLM-14. Briefly: Induction of apoptosis in human MOLM14 cells assessed as early apoptotic cells at 10 uM after 72 hrs by Annexin V-FITC/propidium iodide staining-based flow cytometric analysis (reference value: 7%). The series is classed as functional. Put shortly: as §1
Series [3] concerns MV4-11. The series is described as follows: Induction of apoptosis in human MV4-11 cells assessed as necrotic cells at 2.5 uM after 72 hrs by Annexin V-FITC/propidium iodide staining-based flow cytometric analysis relative to control. The series is classed as functional. Put shortly: (§2)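 MV4-11 cells (RPMI, 10 % FBS, 37 °C, 5 % CO2), 100,000 per well, exposed to PTB at 2.5, 5.0 or 10 μM for 72 h. Washed in ice-cold Ca/Mg-free PBS, stained with annexin V-FITC and PI in 1X binding buffer for 15 min in the dark, then read at once by flow cytometry. Necrotic cells are the annexin-negative/PI-positive quadrant.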

For series [4], the system named is MV4-11. The series is described as follows: Induction of apoptosis in human MV4-11 cells assessed as necrotic cells at 5 uM after 72 hrs by Annexin V-FITC/propidium iodide staining-based flow cytometric analysis relative to control. It is filed as functional. In a few lines: as §2
The subject of series [5] is MV4-11. Briefly: Induction of apoptosis in human MV4-11 cells assessed as late apoptotic cells at 10 uM after 72 hrs by Annexin V-FITC/propidium iodide staining-based flow cytometric analysis (reference value: 2%). The series is classed as functional. In a few lines:
as §1

In series [6] the test system is MOLM-14. The series is described as follows: Induction of apoptosis in human MOLM14 cells after 72 hrs by Annexin V-FITC/propidium iodide staining-based flow cytometric analysis. It is filed as functional, cell-based. Put shortly: as §1
A short description of series [7]: Inhibition of cyclin D protein expression in human MOLM13 cells by Western blot analysis. The series is classed as functional, cell-based. To be noted: MOLM-13. On the technique in general: A western blot detects proteins with antibodies after separation by electrophoresis.
Series [8] has as its target Histone deacetylase (Homo sapiens) (UniProt Q13547+O15379+Q9UBN7+Q92769+Q9UQL6+Q8WUI4+Q9BY41+Q96DB2+P56524+Q9UKV0+Q969S8). The series is described as follows: Inhibition of HDAC in human MV4-11 cells assessed as increase in acetylation of histone H3 by Western blot analysis. The series is classed as cell-based. Put shortly: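 MV4-11 cells were treated and histones acid-extracted: Triton buffer, then NaCl buffer, 0.24 M H2SO4 on ice for 2 h, acetone precipitation overnight, Bradford quantitation. Histones (0.5 µg) were run on 4-20 % gradient gels, blotted to PVDF, blocked in 5 % milk and probed overnight at 4 °C with anti-acetyl-histone H3 (1:1000). HRP secondary, ECL detection, total histone H3 as loading control.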

In series [9] the test system is MV4-11. Briefly: Cytotoxicity against human MV4-11 cells assessed as cell viability after 72 hrs by MTT assay. The series is classed as functional, cell-based. The note with it: MV4-11, 72 h. In a few lines:
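MV4-11 cells, 8,000/well, exposed for 72 h to […]. MTT added to 0.5 mg/ml final for 3 h at 37 °C, SDS-HCl solubilization, A570 read. Percent inhibition normalized to diluent controls. Three independent experiments in quadruplicate, mean ± SD.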
(In general: Formazan colour is commonly taken as a measure of viable cells.)

The test system of series [10] is MOLM-14. Briefly: Cytotoxicity against human MOLM14 cells assessed as cell viability at 0.25 to 5 uM by MTT assay. The series is classed as functional, cell-based. Put shortly: (§3)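 AML cells kept in RPMI with 10 % FBS and 1 % penicillin-streptomycin at 37 °C, 5 % CO₂, mycoplasma-screened. Seeded at 8,000 cells/well across a range of concentrations and read at several times up to 96 h. MTT added to 0.5 mg/ml final for 3 h at 37 °C, formazan dissolved in SDS-HCl, absorbance read at 570 nm. IC50 taken from the dose-response curves.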

Series [11] deals with MOLM-14. The series is described as follows: Cytotoxicity against human MOLM14 cells assessed as cell viability measured at 96 hrs by MTT assay. The note with it: MOLM-14, 96 h. It is filed as functional, cell-based. Put shortly: as §3
Series [12] relates to MV4-11. The series is described as follows: Cytotoxicity against human MV4-11 cells assessed as cell viability measured at 96 hrs by MTT assay. It is filed as functional, cell-based. The note with it: MV4-11, 96 h. Put shortly: as §3
The nature of series [13]: Cytotoxicity against C57BL/6 mouse bone marrow cells assessed as cell viability at 5 to 10 uM measured up to 72 hrs by MTT assay. The series is classed as cell-based. Put shortly:
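Total bone marrow from C57BL/6 mice cultured in IMDM with 20 % FBS, 10 ng/ml mouse IL-3, 10 ng/ml IL-6 and 50 ng/ml SCF. Exposed to 5 or 10 μM for up to 72 h. MTT added to 0.5 mg/ml for 3 h at 37 °C, formazan dissolved in SDS-HCl, A570 read. Three independent experiments, quadruplicate wells, mean ± SD.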

For series [14], the system named is MOLM-14. Briefly: Cell cycle arrest in human MOLM14 cells assessed as accumulation at sub-G1 phase after 72 hrs by propidium iodide staining-based flow cytometric analysis. The series is classed as functional. Put shortly:
(§4)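 Cells in RPMI with 10 % FBS at 37 °C, 5 % CO₂; treated up to 72 h, washed in cold PBS, fixed in -20 °C-precooled 70 % ethanol at 4 °C. Stained with 50 µg/ml PI, 1 % Triton X-100 and 20 µg/ml RNase A in PBS, 30 min, 37 °C, dark. Cell-cycle phases read by flow cytometry; three independent experiments, mean ± SD.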

Series [15] relates to MV4-11. Briefly: Cell cycle arrest in human MV4-11 cells assessed as accumulation at sub-G1 phase after 72 hrs by propidium iodide staining-based flow cytometric analysis. The series is classed as functional. In a few lines:
as §4

For series [16], the system named is MOLM-14. The series is described as follows: Induction of apoptosis in human MOLM14 cells assessed as early apoptotic cells at 2.5 uM after 72 hrs by Annexin V-FITC/propidium iodide staining-based flow cytometric analysis (reference value: 7%). The series is classed as functional. Put shortly: as §1
The subject of series [17] is MOLM-14. The series is described as follows: Induction of apoptosis in human MOLM14 cells assessed as late apoptotic cells at 2.5 uM after 72 hrs by Annexin V-FITC/propidium iodide staining-based flow cytometric analysis (reference value: 2%). It is filed as functional. Put shortly:
as §1

Series [18] deals with MOLM-13 (Homo sapiens). The series is described as follows: Cytotoxicity against human MOLM13 cells assessed as cell viability after 24 to 96 hrs by MTT assay.
Series [19] deals with MOLM-13 (Homo sapiens). The series is described as follows: Cell cycle arrest in human MOLM13 cells assessed as accumulation at sub-G1 phase after 72 hrs by propidium iodide staining-based flow cytometric analysis.
Series [20] deals with MOLM-13 (Homo sapiens). Briefly: Induction of apoptosis in human MOLM13 cells assessed as late apoptotic cells at 10 uM after 72 hrs by Annexin V-FITC/propidium iodide staining-based flow cytometric analysis (reference value: 7%).
The test system of series [21] is MOLM-13 (Homo sapiens). The series is described as follows: Induction of apoptosis in human MOLM13 cells assessed as late apoptotic cells at 2.5 uM after 72 hrs by Annexin V-FITC/propidium iodide staining-based flow cytometric analysis (reference value: 7%).
Series [22] relates to MOLM-13 (Homo sapiens). Briefly: Induction of apoptosis in human MOLM13 cells assessed as early apoptotic cells at 5 uM after 72 hrs by Annexin V-FITC/propidium iodide staining-based flow cytometric analysis (reference value: 11%).

What is called IC50 is the midpoint of a concentration-inhibition curve.

As to `c1ccc(Oc2ccc(-c3cn(-c4noc5ccccc45)nn3)cc2)cc1`, the Activity was 2% in the series on MOLM-14 [1]; 24% in the series with MOLM-14 [2]; 2% in the series with MV4-11 [3]; 3% in the series on MV4-11 [4]; 26% with MV4-11 [5]; “Dose-dependent effect” in the series with MOLM-14 [6]. Also, the Activity result in the series with MOLM-14 [10] is “Dose-dependent effect”; in series [13], “Non-toxic”; with MOLM-14 [16], 12%; in the series with MOLM-14 [17], 26%; in the series with MOLM-13 (Homo sapiens) [18], “Dose-dependent effect”; with MOLM-13 (Homo sapiens) [20], 35%. Moreover, the Activity turned out to be 20% in the series on MOLM-13 (Homo sapiens) [21] and 19% in the series with MOLM-13 (Homo sapiens) [22]. The inhibition result in series [7] was “Dose-dependent effect”. Besides, in [8], the inhibition result was “Active”. Besides, the IC50 in the series with MV4-11 [9] came out at 2 µM; with MOLM-14 [11], 2 µM; in the series with MV4-11 [12] it was 2.5 µM. The outcome in the series with MOLM-14 [14], with MV4-11 [15] and with MOLM-13 (Homo sapiens) [19] was Active.
